pEC50: −log10 of the molar value.
What was measured:
[1] = Cytotoxicity against human A549 cells assessed as growth inhibition at 10 uM after 48 hrs by CellTiter-Glo assay relative to control; values are per cent of control; conditions: A549 cells
Trypanosoma brucei [2] = test: Antitrypanosomal activity against Trypanosoma brucei Lister 427 bloodstream form assessed as parasite growth inhibition at 50 uM after 72 hrs by SYBR Green assay relative to control; type: functional; conditions: Lister 427, 72 h, read-out: GI
Trypanosoma brucei [3] = test: Antitrypanosomal activity against Trypanosoma brucei Lister 427 bloodstream form after 72 hrs by SYBR Green assay; type: functional, organism-based; conditions: Lister 427, 72 h
CYP1A2 = biological target: T1, CYP1A2 (Homo sapiens, UniProt P05177); test: Inhibition of human microsomal CYP1A2 expressed in baculovirus infected BTI-TN-5B1-4 cells at 10 uM incubated for 30 mins by luciferase assay relative to control; type: ADME
T1 sequence (P05177 whole entry): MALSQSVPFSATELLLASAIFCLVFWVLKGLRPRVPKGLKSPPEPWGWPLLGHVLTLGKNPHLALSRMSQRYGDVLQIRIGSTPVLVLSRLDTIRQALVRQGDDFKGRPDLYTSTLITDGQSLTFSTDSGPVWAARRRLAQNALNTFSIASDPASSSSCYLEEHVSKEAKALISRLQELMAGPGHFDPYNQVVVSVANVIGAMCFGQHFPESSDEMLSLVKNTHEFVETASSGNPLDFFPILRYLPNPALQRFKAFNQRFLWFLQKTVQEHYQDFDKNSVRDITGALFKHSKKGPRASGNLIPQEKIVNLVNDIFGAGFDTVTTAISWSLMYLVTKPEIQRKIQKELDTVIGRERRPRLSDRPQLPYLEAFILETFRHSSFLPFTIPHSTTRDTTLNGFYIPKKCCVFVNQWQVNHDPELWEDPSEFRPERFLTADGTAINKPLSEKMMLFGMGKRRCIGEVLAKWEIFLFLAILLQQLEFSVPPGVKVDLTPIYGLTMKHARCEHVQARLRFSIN
In short: (§1)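 CYP1A2, 2C9, 2C19, 2D6 and 3A4 in microsomes from baculovirus-infected insect cells, each with a P450-Glo luminogenic substrate. Inhibition read as loss of light; single-point at 10 μM, triplicate.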

hERG (KCNH2) = hERG (KCNH2) (Homo sapiens, UniProt Q12809); test: Inhibition of human ERG at 10 uM incubated for 2 hrs by fluorescence polarisation assay relative to control
Trypanosoma brucei [4] = test: Potentiation of methotrexate-induced antitrypanosomal activity against Trypanosoma brucei Lister 427 bloodstream form assessed as dose reduction index for compound at EC50 after 72 hrs by resazurin dye-based assay; type: functional
CYP2C19 = CYP2C19 (Homo sapiens, UniProt P33261); test: Inhibition of human microsomal CYP2C19 expressed in baculovirus infected BTI-TN-5B1-4 cells at 10 uM incubated for 30 mins by luciferase assay relative to control; type: ADME
In short: as §1

CYP3A4 = CYP3A4 (Homo sapiens, UniProt P08684); test: Inhibition of human microsomal CYP3A4 expressed in baculovirus infected BTI-TN-5B1-4 cells at 10 uM incubated for 30 mins by luciferase assay relative to control; type: ADME
In short: as §1

CYP2D6 = CYP2D6 (Homo sapiens, UniProt P10635); test: Inhibition of human microsomal CYP2D6 expressed in baculovirus infected BTI-TN-5B1-4 cells at 10 uM incubated for 30 mins by luciferase assay relative to control; type: ADME
In short: as §1

[5] = Cytotoxicity against human THP1 cells assessed as viable cells at 100 uM after 72 hrs by MTT assay relative to control; type: cell-based, THP-1; conditions: read-out: Activity
In short: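 THP-1-derived macrophages exposed to compounds for 72 h, tested at 100 μM or in dose-response; viability read by MTT colorimetric assay.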

[6] = Selectivity index, ratio of CC50 for human A549 cells to EC50 for Trypanosoma brucei Lister 427 bloodstream form; type: toxicity; conditions: read-out: Ratio CC50/EC50
In short: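 Selectivity index = CC50 in the human host or cytotoxicity cell line divided by parasite EC50.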

[7] = biological target: T2, Pteridine reductase, putative (Trypanosoma brucei) (UniProt Q581W1); test: Inhibition of Trypanosoma brucei PTR1 at 50 uM using H2B as substrate in presence of NADPH by photometric analysis relative to control
T2 sequence (whole entry): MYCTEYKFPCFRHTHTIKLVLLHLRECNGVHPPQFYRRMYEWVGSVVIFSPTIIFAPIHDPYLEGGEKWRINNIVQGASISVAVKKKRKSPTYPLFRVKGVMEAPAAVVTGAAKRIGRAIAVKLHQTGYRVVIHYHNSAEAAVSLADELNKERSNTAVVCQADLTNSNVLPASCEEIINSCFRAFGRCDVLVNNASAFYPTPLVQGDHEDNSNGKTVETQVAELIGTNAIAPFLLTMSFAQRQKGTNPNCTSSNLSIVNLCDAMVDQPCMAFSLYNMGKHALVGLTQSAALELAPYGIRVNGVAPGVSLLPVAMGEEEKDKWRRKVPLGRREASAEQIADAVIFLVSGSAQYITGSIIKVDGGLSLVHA

[8] = biological target: T3, Pteridine reductase 1 (Leishmania major) (UniProt Q01782); test: Inhibition of Leishmania major PTR1 at 50 uM using H2B as substrate in presence of NADPH by photometric analysis relative to control
T3 sequence (whole entry): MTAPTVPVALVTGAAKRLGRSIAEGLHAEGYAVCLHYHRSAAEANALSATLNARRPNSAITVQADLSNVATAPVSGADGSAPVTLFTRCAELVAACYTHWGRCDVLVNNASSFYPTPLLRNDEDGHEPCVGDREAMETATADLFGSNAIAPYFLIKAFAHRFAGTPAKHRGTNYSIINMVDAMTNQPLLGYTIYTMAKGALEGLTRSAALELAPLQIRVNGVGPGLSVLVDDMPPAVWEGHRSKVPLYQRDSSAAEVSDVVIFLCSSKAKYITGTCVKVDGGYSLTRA

Trypanosoma brucei [9] = test: Antitrypanosomal activity against Trypanosoma brucei Lister 427 bloodstream form at 10 uM after 72 hrs by resazurin dye-based assay relative to control; type: functional
Trypanosoma brucei [10] = test: Potentiation of methotrexate-induced antitrypanosomal activity against Trypanosoma brucei Lister 427 bloodstream form at 10 uM after 72 hrs by resazurin dye-based assay; type: functional
[11] = Cytotoxicity against human WI38 cells assessed as growth inhibition at 10 uM after 48 hrs by CellTiter-Glo assay relative to control; values are per cent of control; conditions: WI38 cells
[12] = Cytotoxicity against human U2OS cells assessed as viable cells at 50 uM after 72 hrs by MTT assay relative to control; type: cell-based; conditions: read-out: Activity
Trypanosoma cruzi = test: Antitrypanosomal activity against Trypanosoma cruzi amastigote form infected in human U2OS cells assessed as parasite growth inhibition at 50 uM after 72 hrs relative to control; type: functional; conditions: read-out: GI
In short: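 U2OS monolayers grown for 24 h, then infected with tissue-derived trypomastigotes of T. cruzi Y strain. Compounds were added 24 h after infection at 50 μM (single-point) or in dose-response, with 72 h exposure. Plates were fixed, stained and analysed by high-content imaging; activity was normalized to infected and non-infected controls. Means of at least two experiments; benznidazole as reference.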

Trypanosoma brucei [13] = test: Antitrypanosomal activity against Trypanosoma brucei Lister 427 bloodstream form after 72 hrs by resazurin dye-based assay; type: functional, organism-based; conditions: Lister 427, 72 h

CYP2C19, sequence (P33261 whole entry): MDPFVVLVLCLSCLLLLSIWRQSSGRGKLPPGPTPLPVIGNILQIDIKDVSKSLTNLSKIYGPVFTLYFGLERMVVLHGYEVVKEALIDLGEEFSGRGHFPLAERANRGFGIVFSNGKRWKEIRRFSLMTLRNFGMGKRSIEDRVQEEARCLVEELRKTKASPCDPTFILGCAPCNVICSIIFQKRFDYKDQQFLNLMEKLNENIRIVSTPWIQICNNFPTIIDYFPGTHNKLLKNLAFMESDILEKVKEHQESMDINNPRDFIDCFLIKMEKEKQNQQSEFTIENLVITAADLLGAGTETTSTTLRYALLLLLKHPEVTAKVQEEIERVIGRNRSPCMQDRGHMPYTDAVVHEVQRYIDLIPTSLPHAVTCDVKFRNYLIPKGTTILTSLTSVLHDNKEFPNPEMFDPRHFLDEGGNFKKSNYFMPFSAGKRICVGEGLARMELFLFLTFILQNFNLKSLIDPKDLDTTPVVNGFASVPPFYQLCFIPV
hERG (KCNH2), sequence (Q12809 whole entry): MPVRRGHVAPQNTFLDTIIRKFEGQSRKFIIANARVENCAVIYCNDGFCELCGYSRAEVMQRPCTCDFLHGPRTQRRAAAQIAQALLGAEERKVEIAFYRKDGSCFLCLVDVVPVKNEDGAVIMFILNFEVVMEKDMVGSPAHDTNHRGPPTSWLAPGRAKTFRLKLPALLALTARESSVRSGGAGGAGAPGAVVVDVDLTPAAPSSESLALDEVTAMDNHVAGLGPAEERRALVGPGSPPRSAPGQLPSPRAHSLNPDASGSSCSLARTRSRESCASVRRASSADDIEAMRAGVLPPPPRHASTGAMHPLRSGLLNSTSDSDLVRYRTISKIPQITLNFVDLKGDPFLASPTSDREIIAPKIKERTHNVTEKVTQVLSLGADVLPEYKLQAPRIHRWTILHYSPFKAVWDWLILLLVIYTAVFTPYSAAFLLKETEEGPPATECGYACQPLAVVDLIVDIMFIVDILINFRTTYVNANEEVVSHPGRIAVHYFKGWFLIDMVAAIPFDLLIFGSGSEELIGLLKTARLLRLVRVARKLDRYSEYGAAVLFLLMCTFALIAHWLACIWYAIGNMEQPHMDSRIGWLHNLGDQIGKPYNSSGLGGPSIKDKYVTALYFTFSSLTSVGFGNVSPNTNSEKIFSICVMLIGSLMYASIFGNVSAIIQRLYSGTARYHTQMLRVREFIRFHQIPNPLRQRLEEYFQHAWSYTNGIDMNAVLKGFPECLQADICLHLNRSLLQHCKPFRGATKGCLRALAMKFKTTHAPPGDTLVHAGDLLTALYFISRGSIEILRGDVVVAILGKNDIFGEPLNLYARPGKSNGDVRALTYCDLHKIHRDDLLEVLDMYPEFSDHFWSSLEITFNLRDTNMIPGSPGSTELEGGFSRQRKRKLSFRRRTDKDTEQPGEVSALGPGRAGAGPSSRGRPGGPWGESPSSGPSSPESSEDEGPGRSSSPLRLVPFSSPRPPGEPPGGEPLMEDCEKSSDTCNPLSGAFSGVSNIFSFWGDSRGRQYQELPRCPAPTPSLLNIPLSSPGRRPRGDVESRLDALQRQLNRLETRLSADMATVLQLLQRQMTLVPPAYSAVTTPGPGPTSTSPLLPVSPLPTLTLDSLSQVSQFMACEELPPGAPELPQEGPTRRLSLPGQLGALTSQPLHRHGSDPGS
CYP2D6, sequence (P10635 whole entry): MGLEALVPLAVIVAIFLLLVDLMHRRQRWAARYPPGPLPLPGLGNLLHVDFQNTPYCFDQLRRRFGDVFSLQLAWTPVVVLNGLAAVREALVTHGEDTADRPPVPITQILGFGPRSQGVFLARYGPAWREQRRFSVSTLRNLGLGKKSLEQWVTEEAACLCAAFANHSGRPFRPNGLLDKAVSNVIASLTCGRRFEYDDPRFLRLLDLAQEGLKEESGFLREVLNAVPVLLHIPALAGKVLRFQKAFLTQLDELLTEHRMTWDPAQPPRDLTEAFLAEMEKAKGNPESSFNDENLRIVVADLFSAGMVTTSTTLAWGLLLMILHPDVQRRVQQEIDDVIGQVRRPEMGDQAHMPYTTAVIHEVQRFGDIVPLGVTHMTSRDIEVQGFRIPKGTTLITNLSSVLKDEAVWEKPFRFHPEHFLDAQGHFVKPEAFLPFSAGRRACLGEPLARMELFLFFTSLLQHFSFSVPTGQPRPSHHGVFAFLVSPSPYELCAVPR
CYP3A4, sequence (P08684 whole entry): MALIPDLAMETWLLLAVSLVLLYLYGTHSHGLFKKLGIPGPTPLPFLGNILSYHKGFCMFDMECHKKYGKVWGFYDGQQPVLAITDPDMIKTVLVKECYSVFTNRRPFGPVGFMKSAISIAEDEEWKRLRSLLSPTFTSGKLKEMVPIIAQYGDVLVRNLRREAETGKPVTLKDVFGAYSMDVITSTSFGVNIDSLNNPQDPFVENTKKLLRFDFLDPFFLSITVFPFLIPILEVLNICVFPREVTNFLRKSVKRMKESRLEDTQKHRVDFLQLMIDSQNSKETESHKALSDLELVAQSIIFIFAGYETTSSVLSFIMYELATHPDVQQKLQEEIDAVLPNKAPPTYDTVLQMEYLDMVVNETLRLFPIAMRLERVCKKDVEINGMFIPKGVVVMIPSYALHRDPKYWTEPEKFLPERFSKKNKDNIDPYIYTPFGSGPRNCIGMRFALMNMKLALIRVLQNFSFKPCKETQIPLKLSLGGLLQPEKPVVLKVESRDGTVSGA

Row | pEC50 (Trypanosoma brucei [3]) | inhibition at 0.5 h, 10 µM (CYP1A2) [%] | inhibition at 0.5 h, 10 µM (CYP2C19) [%] | inhibition at 0.5 h, 10 µM (CYP3A4) [%] | inhibition at 0.5 h, 10 µM (CYP2D6) [%] | inhibition [7] [%] | inhibition [8] [%] | pEC50 (Trypanosoma brucei [13]) | Compound | cell growth (% of control) at 48 h, 10 µM [1] [%] | inhibition of growth at 50 µM (Trypanosoma brucei [2]) [%] | inhibition at 2 h, 10 µM (hERG (KCNH2)) [%] | Activity_index (Trypanosoma brucei [4]) | viability at 72 h, 100 µM [5] [%] | selectivity ratio [6] | Activity (Trypanosoma brucei [9]) [%] | PF (Trypanosoma brucei [10]) | cell growth (% of control) at 48 h, 10 µM [11] [%] | viability at 72 h, 50 µM [12] [%] | inhibition of growth at 50 µM (Trypanosoma cruzi) [%]
1 | 5.13 | 64.7 | 22.2 | -2.53 | 29.2 | 3.09 | 4.76 | 5.33 | COc1ccc(-c2cccc(/C=N/NC(N)=S)c2)cc1OC | 90.5 | 93.9 | 22.4 | 7.94 | 40.9 | 7 | 98.83 | 0.81 | 106 | 26.7 | 82.4
2 | 5.64 | 26.8 | 10.4 | 10.6 | 39.3 | 0.36 | 0.59 | 6.36 | NC(=S)N/N=C/c1ccc(OCc2ccc(Cl)c(Cl)c2)cc1 | 72.5 | 100 | 2.4 | 3.84 | 38.8 | 8 | 99.83 | 0.8 | 89.4 | 65.5 | 80.5

— ChEMBL document CHEMBL4196006, “Aryl thiosemicarbazones for the treatment of trypanosomatidic infections” (Eur J Med Chem, 2018)
